Assay results from ChEMBL document CHEMBL4828745, “Discovery and Structure-Activity Relationships of Quinazolinone-2-carboxamide Derivatives as Novel Orally Efficacious Antimalarials” (J Med Chem, 2021).

Experiments:
Plasmodium falciparum [1] = assay: Antiplasmodial activity against Plasmodium falciparum 3D7 infected in human erythrocyte assessed as intraerythrocytic growth inhibition incubated for 72 hrs by DAPI-staining based imaging analysis; assay type: functional, organism-based; conditions: 3D7, 72 h
How it was run: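 P. falciparum 3D7 cultured in RPMI1640 with hypoxanthine, HEPES, 2.5 mg/mL AlbuMAX II and 5% human serum. Sorbitol-synchronized rings exposed 72 h at 37 °C under 5% CO2/5% O2, then DAPI-stained with saponin/Triton X-100 for 8 h in the dark. High-content imaging with spot detection. Duplicate points. Reference antimalarials run in each assay.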

[2] = Fraction unbound in human plasma; assay type: ADME, cell-free
How it was run: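 Human plasma protein binding measured by rapid equilibrium dialysis.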

Plasmodium falciparum [3] = assay: Antimalarial activity against Plasmodium falciparum Dd2 MMV048 mutant harbouring Pf-pi4k assessed as inhibition of parasite growth incubated for […] by [3H]hypoxanthine incorporation assay based liquid scintillation counting method; assay type: functional, organism-based
How it was run: (§1)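 Genetically engineered P. falciparum lines carried mutations introduced into the Dd2 wild-type strain, which was tested alongside them. Growth inhibition was read by [3H]hypoxanthine incorporation over 72 h. IC50 is the mean of two independent biological replicates. Chloroquine and artesunate served as controls.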

CYP1A2 = molecular target: T1, CYP1A2 (Homo sapiens, UniProt P05177); assay: Inhibition of CYP1A2 (unknown origin) at 10 uM by UPLC-MS analysis relative to control; assay type: ADME
T1 sequence (P05177 whole entry): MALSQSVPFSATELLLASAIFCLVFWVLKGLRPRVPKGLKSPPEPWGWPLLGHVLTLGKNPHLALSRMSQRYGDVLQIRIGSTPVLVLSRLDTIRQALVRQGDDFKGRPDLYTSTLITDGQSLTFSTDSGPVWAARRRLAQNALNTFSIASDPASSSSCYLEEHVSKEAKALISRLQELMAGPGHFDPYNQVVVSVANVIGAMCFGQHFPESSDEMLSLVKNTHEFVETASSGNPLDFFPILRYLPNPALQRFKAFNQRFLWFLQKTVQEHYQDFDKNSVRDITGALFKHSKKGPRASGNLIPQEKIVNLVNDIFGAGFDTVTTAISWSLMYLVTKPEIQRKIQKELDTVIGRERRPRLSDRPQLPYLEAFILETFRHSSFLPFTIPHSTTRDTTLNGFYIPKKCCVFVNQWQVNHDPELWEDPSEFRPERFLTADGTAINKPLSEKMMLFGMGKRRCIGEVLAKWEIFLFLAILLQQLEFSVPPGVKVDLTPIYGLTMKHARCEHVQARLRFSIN
How it was run: (§2)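 Human liver microsomes, using a substrate-specific metabolite approach. Test compound at 1 and 10 μM. Reference inhibitors: furafylline (1A2), sulfaphenazole (2C9), quinidine (2D6), ketoconazole (3A4). Specific metabolites quantified by UPLC-MS. Percent inhibition relative to incubation without inhibitor.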

[4] = molecular target: Voltage-gated inwardly rectifying potassium channel KCNH2 (Homo sapiens, UniProt Q12809); assay: Inhibition of human ERG by QPatch automated patch clamp system
How it was run: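 hERG current recorded on a QPatch automated patch clamp at four concentrations in 0.5-log steps.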

Plasmodium falciparum [5] = assay: Antimalarial activity against Plasmodium falciparum 7G8 harbouring Pf-crt, Pf-mdrl,Pf-dhfr, Pf-dhps mutated loci assessed as inhibition of parasite growth incubated for […] by [3H]hypoxanthine incorporation assay based liquid scintillation counting method; assay type: functional, organism-based
How it was run: (§3)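 Drug-resistant laboratory P. falciparum strains were compared against the sensitive strain NF54. Growth inhibition was read by a modified [3H]hypoxanthine incorporation assay over 72 h. IC50 is the mean of two independent biological replicates. Chloroquine and artesunate served as controls.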

[6] = Intrinsic clearance in mouse liver microsomes at […] by LC-MS/MS analysis; assay type: ADME, Microsome
How it was run: (§4)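 Liver microsomes (human, mouse or rat) at 0.4 mg/mL protein, 37 °C, with an NADPH-regenerating system. Compound at 0.25 or 0.5 μM. Acetonitrile/diazepam quench, LC-MS quantitation. CLint from the first-order degradation rate constant.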

Plasmodium falciparum [7] = assay: Antiplasmodial activity against asexual blood stage Plasmodium falciparum 3D7 (MR4) infected in erythrocytes assessed as parasite reduction ratio at 10 times of IC50 concentration treated up to 120 hrs measured after 21 days of serial dilution; assay type: functional; conditions: time hrs <=120
How it was run: (§5)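 Samples taken every 24 h and washed free of drug. Viable parasites counted by limiting dilution: 3-fold serial dilutions, four independent series, growth scored at 21 days and confirmed at 28 days.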

CYP2D6 = CYP2D6 (Homo sapiens, UniProt P10635); assay: Inhibition of CYP2D6 (unknown origin) at 10 uM by UPLC-MS analysis relative to control; assay type: ADME; how it was run: as §2
Plasmodium falciparum [8] = assay: Antiplasmodial activity against asexual blood stage Plasmodium falciparum 3D7 (MR4) infected in erythrocytes assessed as parasite clearance time for 99.9% organism; assay type: functional; how it was run: as §5
Plasmodium falciparum [9] = assay: Antimalarial activity against Plasmodium falciparum 3D70087/N9 infected in humanized NODscidlL2Rgamma null mouse model assessed as reduction in parasitemia at 100 mg/kg, po for 4 consecutive days measured after 7 days of post infection relative to control; assay type: functional; conditions: 3D70087/N9, po, 96 h, time 4 day
How it was run: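 P. falciparum humanized SCID mouse model. Monosodium tetrahydrate salt given orally at 50 or 100 mg/kg on 4 consecutive days, n = 2 mice per group. Parasitemia read at day 7 post infection versus untreated controls.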

[10] = Intrinsic clearance in human hepatocytes measured per 10^6 cells at 0.25 uM by LC-MS analysis; assay type: ADME, cell-based, Hepatocyte; conditions: read-out: CLH
How it was run: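 Compound at 0.25 μM incubated with cryopreserved human or rat hepatocytes (1×10^6 cells/mL) in Krebs–Henseleit buffer at 37 °C. Quenched with acetonitrile containing diazepam. LC-MS quantitation. CLint from the first-order degradation rate constant.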

[11] = Stability in human plasma assessed as compound remaining at 1000 ng/ml after 2 hrs by LC-MS analysis; assay type: ADME, cell-free; conditions: read-out: Stability
How it was run: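 Pooled plasma (human, 3 donors; or male Sprague Dawley rat) spiked to nominal 1000 ng/mL, with at most 0.2% DMSO and 0.4% acetonitrile final. Held at 37 °C with timed aliquots. LC-MS against matrix standards with diazepam internal standard. Percent remaining is relative to the 5 min sample.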

[12] = Kinetic solubility of the compound in pH 6.5 phosphate buffer by nephelometry; assay type: physicochemical; conditions: read-out: Kinetic_solubility
How it was run: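 DMSO stock spiked into pH 6.5 phosphate buffer (1% DMSO final). After 30 min, solubility range estimated by nephelometry.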

CYP3A4 = CYP3A4 (Homo sapiens, UniProt P08684); assay: Inhibition of CYP3A4 (unknown origin) at 10 uM by UPLC-MS analysis relative to control; assay type: ADME; how it was run: as §2
Plasmodium falciparum [13] = assay: Antimalarial activity against Plasmodium falciparum K1 harbouring Pf-crt, Pf-mdrl,Pf-dhfr, Pf-dhps mutated loci assessed as inhibition of parasite growth incubated for […] by [3H]hypoxanthine incorporation assay based liquid scintillation counting method; assay type: functional, organism-based; how it was run: as §3
[14] = Ratio of drug level in whole blood to plasma in Sprague-Dawley rat by LC-MS analysis; assay type: ADME, cell-free; conditions: whole blood and plasma
How it was run: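 Apparent whole-blood-to-plasma partitioning measured in vitro in rat blood.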

[15] = Intrinsic clearance in rat liver microsomes at […] by LC-MS/MS analysis; assay type: ADME, Microsome; how it was run: as §4
Hepatocyte = assay: Cytotoxicity against human hepatocyte measured after 96 hrs; assay type: cell-based; conditions: hepatocytes
Plasmodium falciparum [16] = assay: Antimalarial activity against Plasmodium falciparum Dd2 DSM265 mutant harbouring […] assessed as inhibition of parasite growth incubated for […] by [3H]hypoxanthine incorporation assay based liquid scintillation counting method; assay type: functional, organism-based; how it was run: as §1

CYP3A4, sequence (P08684 whole entry): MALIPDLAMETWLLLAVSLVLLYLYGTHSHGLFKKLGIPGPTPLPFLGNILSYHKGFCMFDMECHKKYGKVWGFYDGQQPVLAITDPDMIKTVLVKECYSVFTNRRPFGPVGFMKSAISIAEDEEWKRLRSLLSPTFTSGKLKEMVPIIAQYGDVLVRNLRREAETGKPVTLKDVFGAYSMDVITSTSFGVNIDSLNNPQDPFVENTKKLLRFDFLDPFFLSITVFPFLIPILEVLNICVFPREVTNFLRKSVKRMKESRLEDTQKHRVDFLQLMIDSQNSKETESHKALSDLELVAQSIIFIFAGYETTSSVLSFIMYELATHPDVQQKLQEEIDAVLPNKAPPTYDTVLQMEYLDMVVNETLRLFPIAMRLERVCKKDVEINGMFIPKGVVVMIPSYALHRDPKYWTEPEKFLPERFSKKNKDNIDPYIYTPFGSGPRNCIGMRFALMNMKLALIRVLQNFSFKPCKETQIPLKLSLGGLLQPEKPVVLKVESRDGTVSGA
Voltage-gated inwardly rectifying potassium channel KCNH2, sequence (Q12809 whole entry): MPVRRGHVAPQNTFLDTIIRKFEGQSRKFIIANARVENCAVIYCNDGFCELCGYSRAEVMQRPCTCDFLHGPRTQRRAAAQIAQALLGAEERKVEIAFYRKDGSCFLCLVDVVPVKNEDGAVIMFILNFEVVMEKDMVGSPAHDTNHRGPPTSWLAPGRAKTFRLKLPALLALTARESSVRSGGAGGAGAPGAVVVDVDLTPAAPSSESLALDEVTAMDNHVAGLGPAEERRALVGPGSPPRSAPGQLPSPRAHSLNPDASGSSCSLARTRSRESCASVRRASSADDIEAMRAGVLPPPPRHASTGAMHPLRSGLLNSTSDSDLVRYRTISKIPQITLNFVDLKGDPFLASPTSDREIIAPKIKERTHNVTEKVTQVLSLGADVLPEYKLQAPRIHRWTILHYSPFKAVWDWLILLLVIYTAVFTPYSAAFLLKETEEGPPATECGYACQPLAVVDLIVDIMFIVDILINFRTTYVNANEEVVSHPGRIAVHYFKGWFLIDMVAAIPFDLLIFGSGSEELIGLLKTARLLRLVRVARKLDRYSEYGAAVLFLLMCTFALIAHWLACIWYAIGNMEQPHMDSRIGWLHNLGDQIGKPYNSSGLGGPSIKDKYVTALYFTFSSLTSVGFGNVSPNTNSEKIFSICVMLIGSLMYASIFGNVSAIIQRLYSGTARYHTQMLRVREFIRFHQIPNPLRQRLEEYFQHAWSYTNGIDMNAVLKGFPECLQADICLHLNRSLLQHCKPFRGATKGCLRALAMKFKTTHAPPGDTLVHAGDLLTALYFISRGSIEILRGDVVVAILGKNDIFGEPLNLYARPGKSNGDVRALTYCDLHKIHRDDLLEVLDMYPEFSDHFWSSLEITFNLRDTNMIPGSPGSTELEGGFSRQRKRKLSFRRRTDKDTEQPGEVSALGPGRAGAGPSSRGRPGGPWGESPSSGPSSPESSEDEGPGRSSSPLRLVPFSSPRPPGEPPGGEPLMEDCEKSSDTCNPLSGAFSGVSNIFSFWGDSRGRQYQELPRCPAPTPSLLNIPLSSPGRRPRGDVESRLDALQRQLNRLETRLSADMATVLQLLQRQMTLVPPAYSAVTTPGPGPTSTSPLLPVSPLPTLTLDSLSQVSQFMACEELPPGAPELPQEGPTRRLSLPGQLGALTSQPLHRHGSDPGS
CYP2D6, sequence (P10635 whole entry): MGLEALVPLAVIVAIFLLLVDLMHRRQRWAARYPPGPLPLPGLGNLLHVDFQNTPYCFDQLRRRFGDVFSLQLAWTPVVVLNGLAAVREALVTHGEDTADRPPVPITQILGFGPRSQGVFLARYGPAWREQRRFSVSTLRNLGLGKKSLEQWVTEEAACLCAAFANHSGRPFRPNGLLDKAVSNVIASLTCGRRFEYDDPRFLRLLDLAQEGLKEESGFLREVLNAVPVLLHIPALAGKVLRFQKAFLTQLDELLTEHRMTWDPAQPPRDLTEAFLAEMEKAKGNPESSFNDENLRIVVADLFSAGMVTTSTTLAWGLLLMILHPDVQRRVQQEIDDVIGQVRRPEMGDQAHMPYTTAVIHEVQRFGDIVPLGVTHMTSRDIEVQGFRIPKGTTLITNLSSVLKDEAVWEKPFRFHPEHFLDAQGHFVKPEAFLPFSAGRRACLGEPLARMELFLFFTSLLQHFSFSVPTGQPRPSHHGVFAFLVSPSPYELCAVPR

`CCc1cccc(CNC(=O)c2nc3cccc(COCc4ccc(C(=O)O)cc4)c3c(=O)[nH]2)c1` showed an IC50 (Plasmodium falciparum [1]) of 25 nM, a Fu [2] of 0.2% and an IC50 (Plasmodium falciparum [3]) of 27 nM. For the same compound, the inhibition at 10 µM (CYP1A2) was < 10%, the IC50 [4] was > 30000 nM and the IC50 (Plasmodium falciparum [5]) was 16 nM. For the same compound, the CLH [6] was 183 uL/ml.millig, the Ratio (Plasmodium falciparum [7]) was 4.6 and the inhibition at 10 µM (CYP2D6) was < 10%. The Time (Plasmodium falciparum [8]) was 32 h, the inhibition in vivo at 100 mg/kg (Plasmodium falciparum [9]) was 89% and the hepatocyte CLint at 0.25 µM [10] was 15 µL/min/1e6 cells. The remaining at 2 h, 1000 ng/ml [11] was 100%, the solubility kinetic [12] was < 1.6 µg/mL and the inhibition at 10 µM (CYP3A4) was < 10%. For the same compound, the IC50 (Plasmodium falciparum [13]) was 31 nM, the blood plasma ratio [14] was 0.62 and the CLH [15] was 36 uL/ml.millig. The Activity (Hepatocyte) was “Non-Toxic” and the IC50 (Plasmodium falciparum [16]) was 23 nM.
